Source: ChEMBL document CHEMBL4130523, “Targeting the Allosteric Site of Oncoprotein BCR-ABL as an Alternative Strategy for Effective Target Protein Degradation” (ACS Med Chem Lett, 2017)
Calls of active or inactive are those of the source. The rule behind the calls is not given here.

What was measured:
MOLT-4 = assay: Growth inhibition of human MOLT4 cells up to 1000 nM after 48 hrs by WST-8 assay; format: functional, cell-based
Method in brief: (§1)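 Cells exposed for 48 h to a graded concentration series of compound. Growth was read per well and reported as mean ± standard deviation of triplicate (n = 3) determinations.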

KCL-22 = assay: Growth inhibition of human KCL22 cells up to 1000 nM after 48 hrs by WST-8 assay; format: functional, cell-based; method in brief: as §1
[1] = biological target: Tyrosine-protein kinase ABL1 (Homo sapiens, UniProt P00519); assay: Inhibition of recombinant human His-tagged full length ABL1 allosteric site expressed in baculovirus expression system by TR-FRET assay
Tyrosine-protein kinase ABL1, sequence (P00519 whole entry): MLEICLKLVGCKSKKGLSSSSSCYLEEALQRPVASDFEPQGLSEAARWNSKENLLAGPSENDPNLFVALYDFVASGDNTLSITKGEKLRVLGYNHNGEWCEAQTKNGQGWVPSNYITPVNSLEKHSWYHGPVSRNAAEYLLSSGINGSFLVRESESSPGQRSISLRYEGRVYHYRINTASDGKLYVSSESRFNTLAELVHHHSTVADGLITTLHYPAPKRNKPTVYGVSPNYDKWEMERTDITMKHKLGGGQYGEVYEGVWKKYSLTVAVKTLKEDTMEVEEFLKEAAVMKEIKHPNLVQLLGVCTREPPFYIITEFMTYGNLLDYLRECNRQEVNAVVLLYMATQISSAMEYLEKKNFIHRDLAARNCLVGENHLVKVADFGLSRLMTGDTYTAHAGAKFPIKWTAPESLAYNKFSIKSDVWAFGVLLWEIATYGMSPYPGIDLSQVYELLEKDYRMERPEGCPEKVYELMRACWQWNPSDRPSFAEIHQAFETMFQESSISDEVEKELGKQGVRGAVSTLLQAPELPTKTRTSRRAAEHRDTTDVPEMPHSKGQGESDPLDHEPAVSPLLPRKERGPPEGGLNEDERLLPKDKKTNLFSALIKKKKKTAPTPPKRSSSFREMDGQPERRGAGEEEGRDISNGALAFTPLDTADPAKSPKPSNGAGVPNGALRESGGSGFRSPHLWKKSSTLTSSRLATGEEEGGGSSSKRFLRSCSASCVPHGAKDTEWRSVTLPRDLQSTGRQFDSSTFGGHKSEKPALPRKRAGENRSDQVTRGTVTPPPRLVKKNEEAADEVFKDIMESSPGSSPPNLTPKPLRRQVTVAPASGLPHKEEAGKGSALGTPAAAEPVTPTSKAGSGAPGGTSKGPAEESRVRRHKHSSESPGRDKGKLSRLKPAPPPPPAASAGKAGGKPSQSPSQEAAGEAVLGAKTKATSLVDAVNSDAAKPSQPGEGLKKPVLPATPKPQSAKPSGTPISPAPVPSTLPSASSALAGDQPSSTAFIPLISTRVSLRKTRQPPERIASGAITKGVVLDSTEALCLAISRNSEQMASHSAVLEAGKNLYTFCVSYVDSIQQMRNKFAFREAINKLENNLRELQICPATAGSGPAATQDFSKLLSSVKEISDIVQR

Jurkat = assay: Growth inhibition of human Jurkat cells up to 1000 nM after 48 hrs by WST-8 assay; format: functional, cell-based; method in brief: as §1
[2] = biological target: Baculoviral IAP repeat-containing protein 2 (Homo sapiens, UniProt Q13490); assay: Inhibition of recombinant human His-tagged cIAP1 (Leu250 to Gly350 residues) expressed in Escherichia coli by TR-FRET assay
Baculoviral IAP repeat-containing protein 2, sequence (Q13490 whole entry): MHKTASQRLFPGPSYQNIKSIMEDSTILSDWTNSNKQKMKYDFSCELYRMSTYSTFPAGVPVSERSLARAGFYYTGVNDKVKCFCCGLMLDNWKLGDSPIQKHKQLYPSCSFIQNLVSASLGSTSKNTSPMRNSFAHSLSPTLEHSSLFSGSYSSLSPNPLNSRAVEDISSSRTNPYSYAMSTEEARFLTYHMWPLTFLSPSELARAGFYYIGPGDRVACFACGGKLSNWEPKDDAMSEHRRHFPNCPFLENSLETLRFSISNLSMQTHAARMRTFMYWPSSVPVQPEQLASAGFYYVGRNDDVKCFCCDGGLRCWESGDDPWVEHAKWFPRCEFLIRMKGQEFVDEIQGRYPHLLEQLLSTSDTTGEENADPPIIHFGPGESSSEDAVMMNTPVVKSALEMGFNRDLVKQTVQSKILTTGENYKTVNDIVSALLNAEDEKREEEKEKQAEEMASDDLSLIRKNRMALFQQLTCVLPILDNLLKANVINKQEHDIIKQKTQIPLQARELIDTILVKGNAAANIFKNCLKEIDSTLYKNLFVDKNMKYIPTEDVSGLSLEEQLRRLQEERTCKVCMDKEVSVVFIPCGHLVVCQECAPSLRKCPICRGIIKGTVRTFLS

K562 [3] = assay: Growth inhibition of human K562 cells at >= 100 nM after 48 hrs by WST-8 assay; format: functional, cell-based; method in brief: as §1
[4] = biological target: T1, Bcr/Abl fusion protein (Homo sapiens) (UniProt P00519+P11274); assay: Inhibition of BCR-ABL in human K562 cells assessed as reduction in STAT5 phosphorylation at 100 nM after 6 hrs by Western blot analysis; format: cell-based
T1 sequence (P00519 whole entry, looked up, the tested form may be a part): as the sequence (P00519 whole entry) above
T1 sequence (P11274 whole entry, looked up, the tested form may be a part): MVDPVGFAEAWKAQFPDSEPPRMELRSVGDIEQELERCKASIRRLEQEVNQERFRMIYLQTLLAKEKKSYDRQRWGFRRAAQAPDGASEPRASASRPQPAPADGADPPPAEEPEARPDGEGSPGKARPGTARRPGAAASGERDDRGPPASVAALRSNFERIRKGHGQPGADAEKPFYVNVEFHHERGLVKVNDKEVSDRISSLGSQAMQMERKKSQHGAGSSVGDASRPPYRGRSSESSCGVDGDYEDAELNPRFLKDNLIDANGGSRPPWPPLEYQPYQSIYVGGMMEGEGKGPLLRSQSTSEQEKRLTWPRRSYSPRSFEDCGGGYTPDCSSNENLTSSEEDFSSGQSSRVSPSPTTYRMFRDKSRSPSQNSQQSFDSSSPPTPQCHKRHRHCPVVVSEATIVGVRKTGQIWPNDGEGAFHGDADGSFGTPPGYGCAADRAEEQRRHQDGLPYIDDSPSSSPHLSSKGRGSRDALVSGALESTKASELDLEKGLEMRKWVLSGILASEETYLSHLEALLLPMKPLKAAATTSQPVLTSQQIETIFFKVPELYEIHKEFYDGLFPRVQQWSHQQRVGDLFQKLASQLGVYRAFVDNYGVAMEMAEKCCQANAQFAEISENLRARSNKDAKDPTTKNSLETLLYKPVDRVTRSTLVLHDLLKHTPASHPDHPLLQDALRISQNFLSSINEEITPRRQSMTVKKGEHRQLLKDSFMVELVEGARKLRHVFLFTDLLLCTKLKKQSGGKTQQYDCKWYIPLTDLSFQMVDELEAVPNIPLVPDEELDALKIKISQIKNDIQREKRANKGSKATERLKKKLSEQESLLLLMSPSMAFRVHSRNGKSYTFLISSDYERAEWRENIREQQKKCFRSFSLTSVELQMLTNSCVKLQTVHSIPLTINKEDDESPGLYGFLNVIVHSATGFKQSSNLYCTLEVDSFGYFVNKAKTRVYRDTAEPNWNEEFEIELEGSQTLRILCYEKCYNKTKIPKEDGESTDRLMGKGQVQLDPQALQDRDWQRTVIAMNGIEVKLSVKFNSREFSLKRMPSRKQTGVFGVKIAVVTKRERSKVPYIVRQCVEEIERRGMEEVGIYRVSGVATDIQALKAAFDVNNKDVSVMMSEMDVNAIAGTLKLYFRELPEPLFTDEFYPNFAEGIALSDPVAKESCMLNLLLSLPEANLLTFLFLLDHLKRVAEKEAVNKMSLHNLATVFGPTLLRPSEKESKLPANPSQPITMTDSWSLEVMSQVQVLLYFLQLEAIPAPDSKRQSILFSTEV
Method in brief: (§2)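 K562 cells were exposed to 100 nM compound for 6 h. Lysates were immunoblotted for phosphorylated STAT5 and phosphorylated CrkL, which are BCR-ABL substrates, alongside phosphorylated BCR-ABL.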

[5] = biological target: T1, Bcr/Abl fusion protein (Homo sapiens); assay: Inhibition of BCR-ABL in human K562 cells assessed as reduction in CrkL phosphorylation at 100 nM after 6 hrs by Western blot analysis; format: cell-based; method in brief: as §2
[6] = biological target: E3 ubiquitin-protein ligase XIAP (Homo sapiens, UniProt P98170); assay: Inhibition of recombinant human His-tagged XIAP (Asn252 to Thr356 residues) expressed in Escherichia coli by TR-FRET assay
E3 ubiquitin-protein ligase XIAP, sequence (P98170 whole entry): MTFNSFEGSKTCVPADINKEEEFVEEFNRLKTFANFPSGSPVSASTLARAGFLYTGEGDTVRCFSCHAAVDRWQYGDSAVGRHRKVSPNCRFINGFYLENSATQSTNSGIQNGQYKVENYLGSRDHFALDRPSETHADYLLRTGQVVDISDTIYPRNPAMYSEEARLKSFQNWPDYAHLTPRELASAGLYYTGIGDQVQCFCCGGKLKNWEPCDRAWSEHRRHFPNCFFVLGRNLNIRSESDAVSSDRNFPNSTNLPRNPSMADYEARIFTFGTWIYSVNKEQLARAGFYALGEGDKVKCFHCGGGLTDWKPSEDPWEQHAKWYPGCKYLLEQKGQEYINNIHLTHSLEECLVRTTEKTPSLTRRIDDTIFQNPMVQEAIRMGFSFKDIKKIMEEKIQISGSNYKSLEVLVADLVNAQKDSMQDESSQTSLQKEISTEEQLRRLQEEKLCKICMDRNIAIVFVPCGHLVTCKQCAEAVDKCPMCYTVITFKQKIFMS

[7] = biological target: Baculoviral IAP repeat-containing protein 3 (Homo sapiens, UniProt Q13489); assay: Inhibition of recombinant human His-tagged cIAP2 (Gln238 to Ser349 residues) expressed in Escherichia coli by TR-FRET assay
Baculoviral IAP repeat-containing protein 3, sequence (Q13489 whole entry): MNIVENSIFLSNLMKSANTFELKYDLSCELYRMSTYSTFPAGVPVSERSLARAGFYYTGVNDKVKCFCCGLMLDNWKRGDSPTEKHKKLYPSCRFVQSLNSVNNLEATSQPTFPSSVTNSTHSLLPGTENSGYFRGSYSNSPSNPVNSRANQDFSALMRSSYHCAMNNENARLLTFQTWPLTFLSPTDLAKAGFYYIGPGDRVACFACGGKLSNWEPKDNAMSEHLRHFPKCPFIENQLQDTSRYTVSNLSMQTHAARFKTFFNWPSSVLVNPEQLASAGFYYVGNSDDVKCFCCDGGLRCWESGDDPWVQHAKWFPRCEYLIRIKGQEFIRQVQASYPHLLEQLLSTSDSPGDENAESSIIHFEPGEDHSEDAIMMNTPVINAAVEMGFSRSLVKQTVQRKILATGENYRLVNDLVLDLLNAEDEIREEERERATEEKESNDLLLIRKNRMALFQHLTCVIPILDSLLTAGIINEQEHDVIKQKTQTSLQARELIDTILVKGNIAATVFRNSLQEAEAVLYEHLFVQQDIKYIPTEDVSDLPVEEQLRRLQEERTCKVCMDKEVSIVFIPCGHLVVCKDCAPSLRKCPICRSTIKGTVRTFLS

[8] = biological target: Baculoviral IAP repeat-containing protein 2/Tyrosine-protein kinase ABL1/Breakpoint cluster region protein (Homo sapiens) (UniProt P00519+P11274+Q13490); assay: Induction of cIAP1-mediated BCR-ABL degradation in human K562 cells at 100 nM after 6 hrs by Western blot analysis relative to beta-actin; format: cell-based
Baculoviral IAP repeat-containing protein 2/Tyrosine-protein kinase ABL1/Breakpoint cluster region protein (Homo sapiens), sequence (P00519 whole entry, looked up): as the sequence (P00519 whole entry) above
Baculoviral IAP repeat-containing protein 2/Tyrosine-protein kinase ABL1/Breakpoint cluster region protein (Homo sapiens), sequence (P11274 whole entry, looked up): as the sequence (P11274 whole entry, looked up, the tested form may be a part) above
Baculoviral IAP repeat-containing protein 2/Tyrosine-protein kinase ABL1/Breakpoint cluster region protein (Homo sapiens), sequence (Q13490 whole entry, looked up): as the sequence (Q13490 whole entry) above
Method in brief: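 K562 cells were treated for 6 h with test agent at graded concentrations, or with IAP ligand 4 at 10 μM as competitor. BCR-ABL was then immunoblotted. BCR-ABL band intensity was normalized to β-actin and expressed relative to a vehicle control set at 100. Means ± standard deviation, n = 3.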

K562 [9] = assay: Growth inhibition of human K562 cells up to 1000 nM after 48 hrs by WST-8 assay; format: functional, cell-based; method in brief: as §1
[10] = biological target: T1, Bcr/Abl fusion protein (Homo sapiens); assay: Inhibition of BCR-ABL phosphorylation in human K562 cells at 100 nM after 6 hrs by Western blot analysis relative to beta-actin; format: cell-based

| SMILES | IC50 [1] [nM] | IC50 [2] [nM] | inhibition [4] | inhibition [5] | further results |
| --- | --- | --- | --- | --- | --- |
| CN[C@@H](C)C(=O)N(C)[C@H](C(=O)N1CCC[C@H]1c1nc(C(=O)c2cccc(OCCOCCOCCNC(=O)C3CCN(c4ncc(C(=O)Nc5ccc(OC(F)(F)Cl)cc5)cc4-c4ccn[nH]4)C3)c2)cs1)C1CCCCC1 (stereo partly specified) | 340 | > 1000 | – | – | IC50 [6]: > 1000 nM; IC50 [7]: > 1000 nM; fold change (FC) [8]: 102 |
| CN[C@@H](C)C(=O)N[C@H](C(=O)N1CCC[C@H]1c1nc(C(=O)c2cccc(OCCOCCOCCNC(=O)c3cccc(-c4cc(Nc5ccc(OC(F)(F)F)cc5)ncn4)c3)c2)cs1)C1CCCCC1 | 2000 | 220 | – | – | – |

Continued, in another order:

| IC50 [1] [nM] | IC50 [2] [nM] | inhibition [4] | inhibition [5] | SMILES | further results |
| --- | --- | --- | --- | --- | --- |
| 360 | 86 | Active | Active | CN[C@@H](C)C(=O)N[C@H](C(=O)N1CCC[C@H]1c1nc(C(=O)c2cccc(OCCOCCOCCNC(=O)C3CCN(c4ncc(C(=O)Nc5ccc(OC(F)(F)Cl)cc5)cc4-c4ccn[nH]4)C3)c2)cs1)C1CCCCC1 (stereo partly specified) | growth inhibition (GI) (MOLT-4): inactive; growth inhibition (GI) (KCL-22): Active; growth inhibition (GI) (Jurkat): inactive; growth inhibition (GI) (K562 [3]): Active |
| – | 4.8 | – | – | CN[C@@H](C)C(=O)N[C@H](C(=O)N1CCC[C@H]1c1nc(C(=O)c2cccc(OC)c2)cs1)C1CCCCC1 | growth inhibition (GI) (K562 [9]): inactive |
| 35 | – | Active | Active | COC(=O)C1CCN(c2ncc(C(=O)Nc3ccc(OC(F)(F)Cl)cc3)cc2-c2ccn[nH]2)C1 (stereo unspecified) | fold change (FC) [10]: 92 |
